# In ChEMBL document CHEMBL4038327, “Inhibitory Kappa B Kinase α (IKKα) Inhibitors That Recapitulate Their Selectivity in Cells against Isoform-Related Biomarkers” (J Med Chem, 2017):
# pIC50: −log10 of the molar value.
# Key:
# [1] = molecular target: T1, Inhibitor of nuclear factor kappa-B kinase subunit alpha (Homo sapiens) (UniProt O15111); experiment: (§1) Inhibition of IKKalpha in human U2OS cells assessed as decrease in FCS induced p100 phosphorylation at ser866/870 residues preincubated for 1 hr followed by FCS stimulation for 4 hrs by Western blot analysis; type: cell-based
# T1 sequence (whole entry): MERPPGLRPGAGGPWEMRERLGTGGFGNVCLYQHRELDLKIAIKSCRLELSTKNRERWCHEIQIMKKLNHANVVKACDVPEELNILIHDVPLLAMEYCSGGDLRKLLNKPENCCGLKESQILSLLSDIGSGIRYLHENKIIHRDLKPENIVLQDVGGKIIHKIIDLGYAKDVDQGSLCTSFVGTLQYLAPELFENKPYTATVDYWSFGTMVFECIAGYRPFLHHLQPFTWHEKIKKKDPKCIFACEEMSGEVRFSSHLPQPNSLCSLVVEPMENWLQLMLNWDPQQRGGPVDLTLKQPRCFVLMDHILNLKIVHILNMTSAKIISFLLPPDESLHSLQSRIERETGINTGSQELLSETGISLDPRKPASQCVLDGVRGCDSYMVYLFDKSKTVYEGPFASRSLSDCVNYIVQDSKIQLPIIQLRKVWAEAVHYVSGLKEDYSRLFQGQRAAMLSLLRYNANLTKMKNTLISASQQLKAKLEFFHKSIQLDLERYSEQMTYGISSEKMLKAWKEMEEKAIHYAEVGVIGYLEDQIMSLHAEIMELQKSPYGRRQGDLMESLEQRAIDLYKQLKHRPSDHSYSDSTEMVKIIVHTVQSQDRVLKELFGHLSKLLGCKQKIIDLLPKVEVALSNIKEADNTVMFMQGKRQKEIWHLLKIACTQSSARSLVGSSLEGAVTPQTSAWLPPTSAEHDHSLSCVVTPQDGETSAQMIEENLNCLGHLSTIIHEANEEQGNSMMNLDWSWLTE
# In short: (§2)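 U2OS cells were grown in McCoy's 5A medium at 37 °C under 5% CO2 and made quiescent by 24 h serum deprivation. They were then pretreated with compound before agonist stimulation in serum-free medium. Phospho-p100, IκBα levels and phospho-p65 (Ser536) were assessed by Western blot.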
# [2] = molecular target: T2, Inhibitor of nuclear factor kappa-B kinase subunit alpha (Homo sapiens, UniProt O15111); experiment: as §1; type: cell-based; in short: as §2
# T2 sequence (O15111 whole entry): T1 sequence (whole entry)
compound,measurement,setting,value
N#Cc1c[nH]c2nc(N)nc(-c3ccc(S(N)(=O)=O)cc3)c12,inhibition,[1],Dose-dependent effect
same,pIC50,[2],5.06 to 5.24
